RBBP9 inh: human RBBP9 hydrolase inhibition | inhibition, % at 7.94 µM | AID 1515 | 0.2% of 220,000 active | recombinant RBBP9, FP-Rh probe fluorescence polarization;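 active = inhibition above the campaign mean of all tested compounds plus 3 SD, cut at about 14% in these data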
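Measured by: FP readout at 525/598 nm; material: recombinant human RBBP9; also added: Serine-hydrolase probe FP-Rh, 375 nM pre-mixing; medium: Tris buffer pH 8.0, NaCl, Pluronic; replication: one well per compound; doses: one concentration, 7.94 µM nominal, 0.794% DMSO; timing: preincubation 30 min plus labeling 45 min at 25 °C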
PRMT1 inh: blocks human protein arginine methyltransferase 1. inhibition, % at 2.79 µM. Q99873. 1.3% of 370,000 active. recombinant PRMT1, activity-based probe fluorescence polarization;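 active = inhibition above about 21% made by adding two undisclosed values, limit read from the data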
Target sequence (Q99873 whole entry, looked up): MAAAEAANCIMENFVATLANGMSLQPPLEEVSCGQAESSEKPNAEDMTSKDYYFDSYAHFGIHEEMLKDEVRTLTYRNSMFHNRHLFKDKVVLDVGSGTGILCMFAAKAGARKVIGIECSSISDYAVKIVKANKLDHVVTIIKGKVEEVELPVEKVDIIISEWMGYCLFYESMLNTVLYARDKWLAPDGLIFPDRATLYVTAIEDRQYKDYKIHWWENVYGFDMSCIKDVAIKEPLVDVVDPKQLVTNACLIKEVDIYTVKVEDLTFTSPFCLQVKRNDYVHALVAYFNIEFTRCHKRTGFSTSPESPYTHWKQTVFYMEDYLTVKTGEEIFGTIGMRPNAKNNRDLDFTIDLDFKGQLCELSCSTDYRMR
PAD4 inh: blocks human protein arginine deiminase 4 | Q9UM07 | recombinant PAD4, RCA probe fluorescence polarization | inhibition, % at 6.36 µM | 0.41% of 330,000 active;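 active = percent inhibition above a cutoff equal to the mean of all tested compounds plus 3 SD, cut at about 15% in these data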
GSTO1 counter: blocks human GSTO1 in RBBP9 counter-screen | P78417 | recombinant GSTO1, activity-based probe fluorescence polarization | inhibition, % at 5.96 µM | 1.1% of 300,000 active;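 active = inhibition above the campaign mean inhibition plus 3 SD, cut at about 35% in these data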
Target sequence (P78417 whole entry, looked up): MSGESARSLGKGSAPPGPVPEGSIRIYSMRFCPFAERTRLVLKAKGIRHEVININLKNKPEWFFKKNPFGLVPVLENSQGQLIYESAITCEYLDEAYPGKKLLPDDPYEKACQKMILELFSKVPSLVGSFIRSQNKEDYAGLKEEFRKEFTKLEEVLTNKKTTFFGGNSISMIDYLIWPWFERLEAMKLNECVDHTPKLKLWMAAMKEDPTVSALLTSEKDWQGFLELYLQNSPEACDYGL
SIAE primary: human SIAE inhibition, primary screen; SIAE FP-Rh probe binding, fluorescence polarization; inhibition, % at 9.66 µM; 0.69% of 370,000 active; Q9HAT2;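 active = inhibition above a cutoff: mean of compounds within the control limits plus 3 SD of those, cut at about 17% in these data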
RBBP9 inh conf: confirmation of human RBBP9 inhibitors; 36% of 410 active; shares compounds with RBBP9 inh; inhibition, % at 7.94 µM; recombinant RBBP9, FP-Rh probe fluorescence polarization; AID 1537;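 active = inhibition above the hit cutoff derived for the primary screen, cut at about 15% in these data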
Numbers stand for hits; - = inactive; . = not tested or not shown; ! = not active in a repeat. Shown are actives, neighbours in structure and some others; about 2.7% of the full set was active somewhere.

SMILES	RBBP9 inh	PRMT1 inh	PAD4 inh	GSTO1 counter	SIAE primary	others
CN(CC(=O)NCCc1ccccc1)S(=O)(=O)c1ccc(Br)cc1	15	-	-	-	-	RBBP9 inh conf=-
COc1ccc(OC)c(/C=N/NC(=O)CCc2ccc(O)c(O)c2)c1	-	48	-	36	-
CCC(=O)N(Cc1ccco1)c1nc(C(=O)Nc2ccc(Cl)cc2)c(C)s1	-	21	-	-	-
CC(=O)c1ccc(OCC(C)C)c(Cc2c(O)nc(N)[nH]c2=O)c1	-	-	-	-	-
COc1ccc(C(=O)N/C(=C/c2ccco2)C(=O)NCc2ccco2)cc1	.	25	-	-	-
COc1cc(/C=C2/C(=O)N(c3ccccc3)N=C2C)ccc1OS(=O)(=O)c1ccccc1	-	.	36	36	.
O=C1CC(=C(c2ccccc2)c2ccccc2)C(=O)N1CCCCN1CCN(c2ccccc2)CC1	-	-	-	-	-
Cn1nnc2sc3c(c2c1=O)CCCC3	-	22	-	-	-
Cc1ccccc1C(=O)N/N=C/c1ccc([N+](=O)[O-])s1	-	-	-	-	-
Cc1cc(SCC(=O)c2ccc(O)c(O)c2)n2nc(C)c(-c3ccccc3)c2n1	-	-	-	35	-
CSc1nc(Cl)cc(=O)[nH]1	15	-	-	-	-	RBBP9 inh conf=-
Cc1cccc(C(=O)N=c2c(C#N)cc3c(=O)n4cccc(C)c4nc3n2Cc2ccco2)c1	-	25!	-	-	-
O=C(O)/C=C\C(=O)Nc1ccccc1C(=O)N1CCN(c2ccc(Cl)cc2)CC1	-	24	-	-	-
CCn1c(SCC(=O)c2ccccc2)nnc1-c1cccnc1	15	-	-	-	-	RBBP9 inh conf=-
COc1cc(S(=O)(=O)N2CCOCC2)cc(C(=O)NCC(c2cccs2)N2CCOCC2)c1OC (centres undefined)	.	-	-	.	-
O=[N+]([O-])c1ccc(NCCN2CCOCC2)c([N+](=O)[O-])c1	.	-	.	.	-
CCOC(=O)C1=C(c2ccccc2)N=c2s/c(=C\c3ccco3)c(=O)n2C1c1cccs1 (centres undefined)	-	23	-	-	-
Cc1ccc(Nc2nc(-c3ccc(O)c(O)c3)cs2)nc1	22	-	.	.	-	RBBP9 inh conf=46
Cc1ccc(S(=O)(=O)N2CCN(Cc3ccccc3)CC2)c(C)c1N(C)S(=O)(=O)c1ccccc1	-	-	-	-	-
COc1ccc(CCNC(=O)Nc2cccs2)c(OC)c1	.	23	-	-	-
CCC(=O)Nc1sccc1C(=O)OC	-	.	-	-	.
C=CCn1c(C)nnc1SCC(=O)NC1CC1	.	-	-	-	-
Cc1ccc(CNC(=O)c2ccc(CS(=O)(=O)c3ccccc3)o2)cc1	.	-	-	-	-
CN(C)CCCOC(=O)c1ccc(Cl)cc1Cl	-	-	-	-	-
CCOCC(=O)Nc1cc(C(=O)OC)ccc1C(=O)OC	-	-	-	37	-
SMILES	RBBP9 inh	PRMT1 inh	PAD4 inh	GSTO1 counter	SIAE primary	others
CN1CCN(S(=O)(=O)c2cccc(C(=O)Oc3cccc(Br)c3)c2)CC1	.	-	-	-	-
Cc1cccc(/C=C2/SC(=O)N(Cc3ccccc3Cl)C2=O)n1	-	-	-	-	-
CCOC(=O)c1cnc2c(C(=O)OC)cccc2c1NCc1ccco1	-	22	-	-	-
Cc1cc(C)c(S(=O)(=O)N2CCN(c3ccccc3)CC2)c(C)c1	.	-	-	-	-
c1ccc(-c2nc(-n3ccnc3)nc(-n3ccnc3)n2)cc1	-	-	-	-	-
CCCCCOC(=O)C1=C(C)Nc2ncnn2C1c1cccs1 (centres undefined)	-	-	-	-	-
CCOC(=O)C1(Cc2cccc(F)c2)CCN(C(=O)c2cscn2)CC1	-	-	-	-	-
CC(=O)n1cc(N(C(=O)CCl)c2ccc([N+](=O)[O-])cc2)c2ccccc21	-	-	19	75	-
CSCc1cc(C(=O)NC2CC2)c(N)s1	.	23	.	.	-
O=[N+]([O-])c1cc2cccnc2c2ncccc12	-	-	-	-	-
CN1CCN(S(=O)(=O)c2ccc(Sc3nnnn3-c3ccccc3)c([N+](=O)[O-])c2)CC1	-	-	-	-	-
N#CCc1c(C#N)c(N)nc(N2CCCC(CO)C2)c1C#N (centres undefined)	-	23	-	-	-
O=c1cc(O)n(C2CCCCCC2)c(=O)[nH]1	.	24	-	36	-
O=S1(=O)Nc2c(ccc3cccnc23)-c2ccccc21	-	.	-	55	.
CCCCC1=CC2=CC(=O)C(C)(OC(=O)c3ccc(Cl)nc3)C(=O)C2=CO1 (centres undefined)	.	.	20	-	.
Cn1c(OCc2ccc3c(c2)OCO3)nc2c1c(=O)n(Cc1cccc(Cl)c1)c(=O)n2C	-	-	-	-	-
COc1cc(CNc2ccc(CNc3ncn[nH]3)cc2)cc(Cl)c1OCc1ccccc1	-	-	-	-	-
NS(=O)(=O)c1ccccc1	-	-	-	-	-
CCOC(=O)c1ccc(-c2ccc3ncnc(NCc4csc(C)n4)c3c2)o1	.	-	.	.	-
CCOc1cc(C2CC(=O)N3CN(C4CCCCC4)CSC3=C2C#N)ccc1O (centres undefined)	-	32	-	-	-
COc1ccc(-c2[nH]c(-c3ccccc3)nc2SCC(=O)Nc2nccs2)cc1	26	-	-	-	-	RBBP9 inh conf=-
O=C(Nc1ccc(N2CCCC2)cc1)C(Cl)c1ccccc1 (centres undefined)	-	.	-	35	.
COC(=O)c1[nH]c2ccccc2c1NC(=O)CN1CCN(C(=O)c2ccco2)CC1	-	-	-	36	-
O=C(Oc1cccc([N+](=O)[O-])c1)N1CCCCC1	16	-	-	-	-	RBBP9 inh conf=-
N#Cc1ncc(C(F)(F)F)cc1Sc1ccc(N)cc1	19	-	-	-	-	RBBP9 inh conf=-
SMILES	RBBP9 inh	PRMT1 inh	PAD4 inh	GSTO1 counter	SIAE primary	others
O=C(O)CC(NC(=S)NCc1ccccc1)C(=O)O (centres undefined)	-	-	-	-	-
CCc1ccccc1NC(=O)CSc1nnc(Cn2nnc3ccccc32)n1C	15	-	-	-	-	RBBP9 inh conf=-
N#CC1=C(N)Oc2cc(N)ccc2C1c1ccc(F)cc1 (centres undefined)	-	23	-	-	-
O=C(CSc1nnc(SCc2ccccc2)s1)N/N=C/c1c[nH]c2ccccc12	-	-	.	.	-
CCOc1ccc(N=CC2=C(O)CC(c3ccco3)CC2=O)cc1 (centres undefined)	-	-	-	-	-
Nc1nc2ccc(Cl)cc2[nH]1	.	-	.	.	-
COc1cc(CNc2ccc(N3CCCC3)cc2)ccc1OCc1ccccc1	-	-	-	53	-
Cc1cccc(CSCCNC(=O)CSCc2ccc([N+](=O)[O-])cc2)c1	-	-	-	-	-
O=C(NC1CCCCN(Cc2ccc(Cl)cc2)C1=O)c1cccc(F)c1 (centres undefined)	.	-	.	.	-
CC1CCCCC12NC(=O)N(CC(=O)OCC(=O)Nc1ccc(F)cc1[N+](=O)[O-])C2=O (centres undefined)	.	-	-	.	-
O=C1CSC(=S)N1/N=C/c1ccc(O)c(O)c1O	15	.	-	67	.	RBBP9 inh conf=27
Brc1ccc2nc(-c3ccccc3)c(Cc3ccsc3)n2c1	.	-	.	.	-
CC(=O)n1cc(N(C(=O)CCl)c2ccccc2)c2ccccc21	-	-	-	77	-
CCOC(=O)C1CCCN(C(=S)Nc2ccc(F)cc2)C1 (centres undefined)	23	-	-	-	-	RBBP9 inh conf=-

Compound activity from PubChem.
